MEX-5 binding – C. elegans MEX-5 TCR-2 RNA binding activity; Q9XUB2; AID 1832; activity score (negative = inhibition of binding), % at 10 µM; MEX-5/FITC-TCR2 RNA binding, fluorescence polarization; stronger effect = lower value; 300,000 tested, 0.38% active;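 active means inhibition past about -25% in most replicates, and total fluorescence under double the plate's negative control median, limit read from the data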
HCV core dimer – HCV core protein dimerization inhibition | TR-FRET GST/Flag-core106 dimerization, 1536-well | inhibition, % at 5 µM | 300,000 tested, 0.33% active;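 active means inhibition above the mean of all tested compounds plus 3 SD, set per screening campaign, cut at about 45% in these data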
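Material: Tagged HCV core106 pair (GST and Flag) | Amount: GST-core106 13.5 nM, Flag-core106 17 nM | Medium: KF-containing HEPES buffer, pH 7.45, DTT, CHAPS, BSA | Reagent: Eu donor and XL665 acceptor anti-tag antibodies | Schedule: 4 h at 22.5 °C | Technique: Time-resolved FRET, ex 340 nm, em 617 and 671 nm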
ZTA DNA inh – counter-screen for EBNA-1 inhibitors: inhibitors of Epstein-Barr virus ZTA | AID 2234 | P03206 | 320,000 tested, 0.15% active | inhibition, % at 11 µM | ZTA-DNA binding, fluorescence polarization; in the data active means inhibition above about 33%
Target sequence (P03206 whole entry, looked up): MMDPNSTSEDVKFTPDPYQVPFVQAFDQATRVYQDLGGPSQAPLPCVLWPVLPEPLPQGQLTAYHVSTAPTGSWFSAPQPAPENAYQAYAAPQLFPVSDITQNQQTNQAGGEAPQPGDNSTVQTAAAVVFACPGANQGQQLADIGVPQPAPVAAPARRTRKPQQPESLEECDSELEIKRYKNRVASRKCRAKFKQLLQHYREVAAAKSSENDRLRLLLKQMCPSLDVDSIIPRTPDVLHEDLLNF
EBV gp42 inh – inhibitors of Epstein-Barr virus glycoprotein 42. AID 1085. inhibition, % (tested at 21.74 µM). Fluorescence polarization binding assay, mP read-out. 220,000 tested, 0.42% active; in the data active means inhibition above about 50%
Target sequence (Q1HVG2 whole entry, looked up): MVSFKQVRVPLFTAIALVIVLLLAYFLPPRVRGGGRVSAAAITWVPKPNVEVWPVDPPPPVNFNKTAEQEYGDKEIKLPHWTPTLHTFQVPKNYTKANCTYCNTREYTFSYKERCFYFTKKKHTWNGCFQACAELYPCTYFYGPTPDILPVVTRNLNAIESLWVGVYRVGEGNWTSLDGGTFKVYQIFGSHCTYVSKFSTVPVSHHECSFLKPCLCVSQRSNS
EBNA-1 inhibitor – blocks EBNA-1 binding to DNA; inhibition, % at 14.8 µM; EBNA-1 DNA binding, fluorescence polarization; 300,000 tested, 0.34% active; in the data active means inhibition above about 28%
HCV NS3 hel inh – HCV NS3 helicase inhibition. 290,000 tested, 0.56% active. inhibition, % at 10.9 µM. AID 1800. NS3 helicase DNA unwinding, Cy5 molecular beacon fluorescence;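 active means inhibition above the mean of all tested compounds plus 3 SD, set per campaign, cut at about 35% in these data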
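test system = hepatitis C virus NS3 helicase domain fragment enzyme | reagent = annealed dual-labelled DNA beacon duplex, ATP-started | times = 1 h at 25 °C | detection = Cy5 fluorescence, 0 and 60 min reads | read-out basis = percent inhibition from t60/t0 fluorescence ratio | control set = DMSO and thioflavine S | replication = one well per compound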
NS3 hel confirm – HCV NS3 helicase inhibition, confirmation assay | inhibition, % at 10.9 µM | NS3 helicase DNA unwinding, Cy5 molecular beacon fluorescence | shares compounds with HCV NS3 hel inh | 1,600 tested, 31% active | AID 1943;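 active means inhibition above the mean of all tested compounds plus 3 SD, cutoff set per campaign, cut at about 36% in these data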
FID counter trip – counter-screen for HCV NS3 helicase inhibitors: DNA intercalator displacement. shares compounds with HCV NS3 hel inh. DNA fluorescent intercalator displacement, fluorescence. inhibition, % at 7.9 µM. 1,600 tested, 4% active. AID 1945; in the data active means inhibition above about 37%;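 further: higher means more displacement of ethidium bromide from the DNA hairpin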
FID counter DR – DNA intercalator displacement in dose response; 120 tested, under 10 active; shares compounds with HCV NS3 hel inh; AID 2172; IC50, µM; fluorescent intercalator displacement from DNA, fluorescence; call rule not given here
Large screens that a line does not name were inactive (follow-up assays come after a bar, where shown). In the library only some 1.7% were active in any assay of this set; here they are far more common.

O=C(Cc1ccc(S(=O)(=O)N2CCOCC2)s1)Nc1ccc(N2CCOCC2)cc1	none
O=C(CCCSc1ccccc1)Nc1nc(-c2ccco2)c(-c2ccco2)s1	HCV NS3 hel inh 92 | NS3 hel confirm 69 | FID counter trip inactive | FID counter DR inactive
Cn1c(=S)[nH]c2ccccc21	none
CCOC(=O)c1ccc(NC(=O)c2cc(C)nn2-c2ccccc2)cc1	HCV NS3 hel inh 46 (no result: EBV gp42 inh) | NS3 hel confirm inactive | FID counter trip inactive
O=C(Nc1cccc2nsnc12)c1ccc(-c2cccc(Cl)c2)o1	HCV NS3 hel inh 40 (no result: MEX-5 binding) | NS3 hel confirm inactive | FID counter trip inactive
CCCSc1nn2c(=O)c3ccccc3nc2s1	none
O=C(O)CN1C(=O)/C(=C/c2cccc(Cl)c2)Oc2ccccc21	HCV NS3 hel inh 54 (no result: EBV gp42 inh) | NS3 hel confirm 59 | FID counter trip inactive
COc1ccc(/C=C(\C#N)C(=O)OCC(=O)Nc2c(C)cccc2C)cc1	none
Cc1cccc(OCC(=O)Nc2ccccc2N2CCCC2)c1C	none (no result: EBV gp42 inh, HCV NS3 hel inh)
O=C(NNC(=O)c1cc(-c2ccc(Cl)cc2)nc2ccccc12)c1csc(N2CCOCC2)n1	none (no result: EBV gp42 inh, HCV NS3 hel inh)
CCCCOc1ccc(N=Cc2cccs2)cc1	none
O=C(c1ccc(F)cc1)C1CCN(C(=S)Nc2ccc(F)cc2)CC1	none (no result: EBV gp42 inh)
Cc1ccc(CNC(=O)C2CCN(S(=O)(=O)c3c(C)noc3/C=C/c3ccco3)CC2)cc1	HCV NS3 hel inh 63.1 | NS3 hel confirm inactive | FID counter trip inactive
Cc1cc2oc(=O)cc(-c3cc4ccccc4o3)c2cc1O	HCV NS3 hel inh 39 (no result: EBV gp42 inh) | NS3 hel confirm inactive | FID counter trip inactive
N#C/C(=C\c1ccc(OCc2ccc(C(=O)O)cc2)cc1)C(=O)NCc1ccccc1	HCV NS3 hel inh 39 (no result: EBV gp42 inh) | NS3 hel confirm 70 | FID counter trip inactive | FID counter DR inactive
COc1ccc(-n2c(Cc3cccn3C)nnc2SCC(=O)Nc2ccc3c(c2)OCO3)cc1	HCV NS3 hel inh 45 | NS3 hel confirm inactive | FID counter trip inactive
Cc1ccc(NC(=S)NNc2ccc([N+](=O)[O-])cc2S(=O)(=O)Nc2ccccc2C(=O)O)cc1C	none
O=C(CSc1nnc(-c2ccco2)c(-c2ccco2)n1)c1ccccc1	HCV NS3 hel inh 41 | NS3 hel confirm 91 | FID counter trip 45
CC(C)c1ccc(NC(=O)CCS(=O)(=O)c2cccc3nonc23)cc1	none (no result: EBV gp42 inh)
O=C(CN1CCN(c2ccc(O)cc2)CC1)Nc1ccc2c(c1)OCCCO2	none (no result: MEX-5 binding, HCV core dimer, EBV gp42 inh, EBNA-1 inhibitor, HCV NS3 hel inh)
S=C(Nc1ccc(N2CCOCC2)cc1)Nc1ccc2nc(-c3ccco3)c(-c3ccco3)nc2c1	HCV core dimer 83.1, EBV gp42 inh 110.8, HCV NS3 hel inh 54.7 | NS3 hel confirm inactive | FID counter trip inactive
OCCCNc1c2ccccc2nc2ccccc12	none (no result: EBV gp42 inh)
Cc1cccc(NC(=O)c2ccccc2OCC(=O)N2CCCC2)c1C	HCV NS3 hel inh 40 | NS3 hel confirm inactive | FID counter trip inactive
CN=c1scc(-c2ccc(F)cc2)n1/N=C/c1ccc(O)c(O)c1	HCV NS3 hel inh 45 (no result: MEX-5 binding, HCV core dimer, ZTA DNA inh, EBNA-1 inhibitor) | NS3 hel confirm inactive | FID counter trip inactive
CCC(C)Oc1ccc(/C=C/c2[nH]c(=O)[nH]c(=O)c2[N+](=O)[O-])cc1OC (stereo unspecified)	none
Cc1cc(C(=O)CSc2nnc(-c3ccco3)o2)c(C)n1CC1COc2ccccc2O1 (stereo unspecified)	HCV NS3 hel inh 42 (no result: HCV core dimer, ZTA DNA inh, EBNA-1 inhibitor) | NS3 hel confirm inactive | FID counter trip inactive
CCOC(=O)C1=C(C)OC(N)=C(C#N)C1c1ccccc1 (stereo unspecified)	none
Cc1noc(/C=C/c2cccnc2)c1[N+](=O)[O-]	none (no result: EBV gp42 inh)
Cc1ccc(CSC2=Nc3ccccc3C3=NC(CCC(=O)NCc4ccco4)C(=O)N23)cc1 (stereo unspecified)	HCV NS3 hel inh 47 | NS3 hel confirm inactive | FID counter trip inactive
O=c1cc(-c2ccc([N+](=O)[O-])cc2)nc2cc(-c3ccc(Cl)cc3)[nH]n12	EBV gp42 inh 83, HCV NS3 hel inh 48 (no result: MEX-5 binding) | NS3 hel confirm inactive | FID counter trip inactive
O=C(c1ccc2nc(-c3ccco3)c(-c3ccco3)nc2c1)N1CCN(c2ncccn2)CC1	HCV core dimer 62.5, HCV NS3 hel inh 52.8 | NS3 hel confirm 83.6 | FID counter trip inactive | FID counter DR inactive
O=c1nc(/C=C/c2cccn2-c2ccc([N+](=O)[O-])cc2)cc(C(F)(F)F)[nH]1	HCV core dimer 61, HCV NS3 hel inh 64 | NS3 hel confirm inactive | FID counter trip inactive
O=C(N/N=C/c1ccc(N2CCCC2)c([N+](=O)[O-])c1)c1cccnc1	none
CC(C)c1ccc(OCC(=O)NC(Cc2c[nH]c3ccccc23)C(=O)O)cc1 (stereo unspecified)	HCV NS3 hel inh 48 | NS3 hel confirm 62 | FID counter trip inactive
O=C(COc1ccc(Br)cc1)Nc1nc(-c2cccnc2)cs1	none
COc1ccc(C(=O)CN2CCN(c3cc(C)nc4ccccc34)CC2)cc1	none
CCn1c(SCC(=O)c2ccc3c(c2)OCCO3)nnc1-c1ccco1	HCV NS3 hel inh 48 | NS3 hel confirm inactive | FID counter trip inactive
Cn1c(-c2c(N)n(CCCc3ccccc3)c3nc4ccccc4nc23)nc2ccccc21	none (no result: HCV core dimer, ZTA DNA inh, EBNA-1 inhibitor)
O=C(CCl)Nc1nc(-c2ccco2)c(-c2ccco2)s1	HCV NS3 hel inh 61 (no result: MEX-5 binding) | NS3 hel confirm 63 | FID counter trip inactive | FID counter DR inactive
Cc1csc(NC(=O)CCC(=O)N(CC(=O)NC2CCCC2)Cc2ccccc2)n1	none (no result: EBV gp42 inh)
O=C(NC(Cc1ccccc1)C(=O)O)/C(=C/c1ccc(Br)cc1)NC(=O)c1ccc(Br)o1 (stereo unspecified)	HCV NS3 hel inh 41 (no result: EBV gp42 inh) | NS3 hel confirm 38 | FID counter trip inactive
COc1ccc(C(=O)C2CCN(CC(=O)Nc3ccc(C)cc3)CC2)cc1	none (no result: EBV gp42 inh)
Cc1ccc(-c2csc(N/N=C/c3ccco3)n2)cc1	HCV NS3 hel inh 46 | NS3 hel confirm inactive | FID counter trip inactive
O=C1CCC(C(=O)N2CCCCO2)CN1Cc1cccc(F)c1 (stereo unspecified)	none (no result: EBV gp42 inh)
C(=C\c1ccco1)/c1ccc2ccccc2n1	HCV core dimer 53, HCV NS3 hel inh 42 | NS3 hel confirm inactive | FID counter trip inactive
O=C1c2cccc([N+](=O)[O-])c2C(=O)N1CCO	none
Cc1c(O)ccc(C(=O)CN2CCN(Cc3ccc4c(c3)OCO4)CC2)c1O	HCV NS3 hel inh 84 | NS3 hel confirm inactive | FID counter trip inactive
